Assay outcomes deposited in PubChem BioAssay by several laboratories.
MC4R ag barr: human MC4R agonism via beta-arrestin. U2OS MC4R beta-arrestin complementation, luminescence; percent of melanotan II response, DMSO zero. 360,000 tested, 0.98% active. activation, % at 8.9 µM. P32245;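 active = activation above a per-plate cutoff, the mean activation of sample wells on that plate plus 3 SD, cut at about 8% in these data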
Target sequence (P32245 whole entry, looked up): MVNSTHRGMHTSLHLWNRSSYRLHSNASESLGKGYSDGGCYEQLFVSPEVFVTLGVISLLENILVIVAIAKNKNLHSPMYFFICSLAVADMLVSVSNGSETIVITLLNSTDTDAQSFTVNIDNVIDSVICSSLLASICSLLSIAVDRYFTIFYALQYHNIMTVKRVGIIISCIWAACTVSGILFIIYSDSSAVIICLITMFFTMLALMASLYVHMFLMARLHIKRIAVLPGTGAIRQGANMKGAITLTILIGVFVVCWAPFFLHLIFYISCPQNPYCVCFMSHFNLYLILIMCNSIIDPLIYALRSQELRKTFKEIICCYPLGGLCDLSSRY
Granule exo inh: blocks lytic granule exocytosis; inhibition, % at 10 µM; TALL-104 LAMP-1 surface exposure, flow cytometry; cells stimulated with thapsigargin and PMA; 360,000 tested, 0.66% active;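 active = inhibition above about 55%, limit read from the data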
TbMetRS inhib: blocks T. brucei methionyl-tRNA synthetase activity | 360,000 tested, 0.4% active | inhibition, % at 11.9 µM | AID 624268 | purified T. brucei MetRS, ATP depletion, Kinase-Glo luminescence;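 active = inhibition above a per-plate cutoff of the control wells' mean inhibition plus 3 SD, cut at about 5.5% in these data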;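 also: 0% = DMSO wells median and 100% = median of wells with control inhibitor compound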
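assay system = parasite MetRS enzyme | timing = 15 min preincubation, 2 h reaction, all 25 °C | evaluation = percent inhibition relative to median high and low control wells | medium = HEPES buffer containing pyrophosphatase, BSA, spermine, DTT | compound = single dose, 11.9 µM final nominal, 0.9% final DMSO | detection = Kinase-Glo luminescence, ATP depletion format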
iPSC survival up: increases survival of single human iPS cells; hiPSC single-cell survival, ATPlite luminescence; 100% = ROCK inhibitor wells, 0% = DMSO; survival enhancement, % at 20 µM; 360,000 tested, 0.044% active; AID 602274; in the data active = survival enhancement above about 18%;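 also: cells exposed to compounds for 16 hours before the ATP read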
ABCB6 inh MLPCN: blocks the human ABCB6 transporter. Q9NP58. K562-ABCB6 porphyrin accumulation, flow cytometry, 1 h; stronger effect = lower value. fluorescence ratio to DMSO, % at 10 µM. 360,000 tested, 0.19% active. AID 602162;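 active = fluorescence ratio to DMSO below 75%, the collection mean minus 3 SD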;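 also: signal is porphyrin accumulated inside mitochondria; 100% equals median channel fluorescence of DMSO control wells; lower ratio means ABCB6 inhibition with less porphyrin fluorescence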
MC4R antagonist: human MC4R antagonism in cAMP assay; MC4R-expressing cells, MTII-stimulated cAMP, LANCE TR-FRET; inhibition, % at 6.5 µM; 360,000 tested, 0.48% active; P32245;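 active = inhibition above its plate's cutoff, the mean of tested wells on that plate plus 3 SD, cut at about 29% in these data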;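 also: 0% = Melanotan II alone and 100% = Melanotan II plus saturating MCL0020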
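Assay system: U2OS cells stably expressing human melanocortin 4 receptor (MC4R) / Dosing: 6.5 µM / Timing: compound 30 min, challenge 1 h, detection 1 h / Measured by: Eu-cAMP/anti-cAMP TR-FRET, emission 671 nm / Replicates: singlicate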
MC4R barr conf: human MC4R beta-arrestin agonism confirmation; shares compounds with MC4R ag barr; U2OS MC4R beta-arrestin recruitment, luminescence; scaled DMSO 0%, Melanotan II 100%; AID 602192; activation, % at 8.9 µM; 2,400 tested, 31% active;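 active = mean activation across replicates above the hit cutoff set in the earlier primary screen, cut at about 8% in these data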
MOR DOR agonist: activates mu-delta opioid heterodimer, MC4R agonist counter-screen; shares compounds with MC4R ag barr; U2OS PathHunter beta-arrestin, beta-gal luminescence; percent of deltorphin B response, DMSO zero; activation, % at 9.2 µM; 2,400 tested, 5.8% active; AID 602194;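 active = mean activation across replicates exceeds the hit threshold derived in the earlier primary screen, cut at about 18% in these data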;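 also: 100% = deltorphin B at 0.9 µM final and 0% = DMSO alone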
* marks the source's active call; other numbers are inactive results; . = not tested or not shown. Hits are enriched below; roughly 2.6% of the tested compounds scored in any of these assays.

SMILES	MC4R ag barr	Granule exo inh	TbMetRS inhib	iPSC survival up	ABCB6 inh MLPCN	MC4R antagonist	MC4R barr conf	MOR DOR agonist
Fc1ccc(NC(=S)NCCc2ccc(Cl)cc2)cc1	8	-4	0	-2	104	3	.	.
COc1cccc(CC(=O)Nc2cccc3ccccc23)c1	-1	-6	0	2	99	13	.	.
COc1ccc(OCC(O)CNC(=O)c2sccc2Cl)cc1 (stereo unspecified)	-3	-3	0	1	98	5	.	.
CCOc1ccc(Cn2c3ccc(OC)cc3c3nc4ccccc4nc32)cc1OC	28*	-2	0	-2	110	7	26*	4
COc1ccc(NC(=O)c2cc(-c3ccco3)on2)c(OC)c1	10*	-6	0	0	105	11	1	8
CC(CCc1ccccc1)NC(=O)c1ccc(NC(=O)c2ccc(Cl)cc2Cl)cc1 (stereo unspecified)	9.9*	-2	0	-1	97	1	7	6
OC(c1ccccc1)c1nc(/C=C/c2ccccc2)cs1 (stereo unspecified)	0	1	0	-1	98	7	.	.
O=C(c1ccc(Cl)c([N+](=O)[O-])c1)N(Cc1ccccc1)C1CCS(=O)(=O)C1 (stereo unspecified)	1	-6	0	0	94	17	.	.
COc1ccc(C2CC(c3cccc(Cl)c3)n3nc(N)nc3N2)cc1 (stereo unspecified)	2	-3	0	-2	98	18	.	.
Cc1ccc(S(=O)(=O)Cn2nnnc2C(C(C)C)N2CCC(O)CC2)cc1 (stereo unspecified)	1	0	0	1	107	4	.	.
O=C(COC(=O)/C=C/c1ccc([N+](=O)[O-])cc1)NC(=O)NC1CCCCC1	19*	-1	0	1	99	-3	7	13
CCCOc1ccc(F)cc1-c1cc(C(=O)Nc2cc(OC)ccc2OC)[nH]n1	16*	1	0	1	98	5	1	11
COc1ccccc1-c1cc(NC=O)c2ncc(-c3cccc(C(F)(F)F)c3)n2c1	25*	23	0	-1	91	-1	23*	2
CCOC(=O)c1cnc(SCc2nc(N)nc(Nc3ccc(C)cc3)n2)nc1N	-1	0	-1	1	95	8	.	.
C/C(=N\N=C1\NC(=O)C(CC(=O)Nc2ccc(C)c(Cl)c2)S1)C(C)(C)C (stereo unspecified)	16*	-2	-1	-1	99	15	5	5
Cc1[nH]c(C)c(S(=O)(=O)N2CCCCC2C)c1C(=O)N1CCCC1 (stereo unspecified)	1	-8	-1	0	95	2	.	.
CC(=O)N(c1ccccc1C)C1CCCC1	-2	-9	-1	4	105	1	.	.
O=C(COc1ccccc1)NC(=S)Nc1ccc2c3c(cccc13)CC2	14*	0	-1	2	105	13	1	3
COc1ccc2cc(CNCCOCCOCCNCc3ccc4cc(OC)ccc4c3)ccc2c1	17*	47	0	-3	138	5	58*	20*
CC(=O)Nc1cncc(-c2cccc(S(C)(=O)=O)c2)n1	0	-2	0	1	95	8	.	.
CC1CCc2sc(C(=O)OCC(=O)NCc3ccc(F)cc3)cc2C1 (stereo unspecified)	13*	28	-1	2	100	-24	2	4
Cc1c(C(=O)Nc2ccc(-c3nnc4n3CCCCC4)cc2)oc2c1ccc1ccccc12	11*	5	-1	1	96	13	6	3
CN(CCOc1ccc(-c2ccn(S(=O)(=O)c3ccc(Cl)cc3)n2)cc1)c1ccccn1	-1	2	0	3	91	8	.	.
Cc1cc(=O)[nH]c(SCC(=O)N2CCN(S(=O)(=O)c3ccccc3)C2)n1	-3	1	0	-1	93	7	.	.
COC(=O)c1sccc1NC(=O)/C=C/C(=O)O	2	-4	-1	0	95	6	.	.
SMILES	MC4R ag barr	Granule exo inh	TbMetRS inhib	iPSC survival up	ABCB6 inh MLPCN	MC4R antagonist	MC4R barr conf	MOR DOR agonist
Nc1c(N=Nc2cccc(Cl)c2)c(=O)[nH]n1-c1ccccc1	13*	-5	-1	-2	109	7	6	4
Cc1ccccc1OCC(O)CNC1CCC(NCC(O)COc2ccccc2C)CC1 (stereo unspecified)	11*	26	-1	-1	95	6	38*	35*
NS(=O)(=O)c1ccc(NC(=O)c2c(Cl)cccc2Cl)cc1	-3	2	0	0	107	3	.	.
COc1ccccc1Nc1nnc(SCC(=O)Nc2cc(C)on2)s1	30*	2	0	4	106	5	3	7
CCOc1ccc(CCNC(=O)CCc2nc3ccccc3[nH]2)cc1OCC	0	-1	3	2	99	14	.	.
CCN(CC(=O)Nc1cc(Cl)ccc1C)C(=O)c1ccc(=O)n(Cc2ccccc2)n1	-3	0	0	0	102	12	.	.
COc1ccc(-c2cc(C)no2)cc1S(=O)(=O)N1CCOc2ccc(C)cc21	6	-3	0	0	100	-9	.	.
c1coc(-c2nc3c([nH]2)CCc2nonc2-3)c1	0	-1	-1	-1	96	8	.	.
CCOc1ccccc1NC(=O)COC(=O)c1nc2nccc(C)n2n1	-2	-9	0	0	110	11	.	.
COc1ccc(OC)c(-c2cc(C(=O)Nc3cc(C)on3)no2)c1	17*	-2	-1	4	113	-14	10*	10
CC(=O)c1ccccc1NC(=O)CSc1nc2ccccc2c(=O)n1CCCN1CCOCC1	-1	-3	0	0	100	0	.	.
O=C(c1cnc2ccccc2n1)N1CCN(c2ccc(C(F)(F)F)cn2)CC1	4	2	-1	0	108	18	.	.
O=C(CSc1ncnc2c1cnn2-c1ccccc1)Nc1ccccc1	18*	0	-1	-2	95	14	5	5
O=C(Nc1nc(-c2ccc(F)c(F)c2)cs1)c1ccc(OCC2CCCO2)cc1 (stereo unspecified)	17*	-2	1	0	85	1	3	28*
C=CCn1c(CCCOc2ccc(Cl)cc2Cl)nnc1SCC(=O)Nc1nccs1	9.7*	-1	0	-2	103	-6	1	6
Cc1ccc(S(=O)(=O)N(C)CC(=O)OCC(=O)NCCc2ccc(S(N)(=O)=O)cc2)cc1	0	2	0	5	96	8	.	.
